The list is not random: actives were taken first. Their share in the collection is about 1.4%.
OPRM1-OPRD1 ag: OPRM1-OPRD1 heterodimerization agonism. P35372+P41143. cells, luminescence. activation, % at 9.3 µM. 340,000 tested, 0.3% active; in the data active = activation above about 18%;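 note: 0% = vehicle-treated cells and 100% = reference agonist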
HTR5A ag: HTR5A agonism, opioid heterodimer counter-screen; P47898; 340,000 tested, 0.61% active; HTR5A agonist assay, luminescence, cell-based; activation, % at 9.3 µM; in the data active = activation mostly above about 9.5%, no sharp cut-off; inactive = mostly below about 7.6%;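 note: 0% = cells with vehicle only and 100% = reference agonist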
OPRM1-OPRD1 inv: inverse agonists of human mu-delta opioid receptor heterodimerization; P35372+P41143; 340,000 tested, 0.21% active; inhibition, % at 9.3 µM; cell-based MOR-DOR heterodimer luminescence, inverse agonism; in the data active = inhibition above about 22%, passing the limit was not always enough;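 note: 0% = cells with DMSO and 100% = wells without cells with DMSO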
HTR5A inv ctr: HTR5A inverse agonism, opioid heterodimer counter-screen; HTR5A cell line, luminescence; P47898; 340,000 tested, 0.083% active; inhibition, % at 9.3 µM; in the data active = inhibition mostly above about 23%, no sharp cut-off; inactive = mostly below about 18%;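 note: 0% = cells with DMSO and 100% = no-cell wells with DMSO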
DAGLB inh: diacylglycerol lipase beta (human) inhibition | HEK293T DAGLB membrane lysate, EnzChek fluorogenic substrate | inhibition, % at 5.17 µM | 340,000 tested, 0.059% active | AID 504411; in the data active = inhibition above about 34%;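 note: 0% = enzyme with vehicle and 100% = wells lacking enzyme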
Arr AP2 block: inhibitors of human beta-arrestin and AP2 interaction. FITC-arrestin peptide / GST-AP2 beads, flow cytometry; AP2 beta2 appendage carries R879A mutation. inhibition, % at 10 µM. 340,000 tested, 0.31% active. AID 504490;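 active = inhibition above a set limit, near 3 SD of compounds lacking own fluorescence, cut at about 54% in these data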;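 note: plate controls were DMSO wells for no effect and 5 µM unlabelled arrestin peptide for full effect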
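System: GST-AP2 R879A glutathione beads | Also added: FITC-arrestin peptide, 50 nM | Times: 12 min plus 1 h, RT | Signal: Bead flow cytometry, FITC channel | Buffer or medium: PBS with 0.05% Tween 20 and 0.1% BSA | Read-out basis: Percent drop in bead-associated FITC signal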
Numbers without * were called inactive; · = no result given.

SMILES	OPRM1-OPRD1 ag	HTR5A ag	OPRM1-OPRD1 inv	HTR5A inv ctr	DAGLB inh	Arr AP2 block
S=C(Nc1ccc(Cl)cc1)c1nc2ccccc2s1	2.5	-5.5	-12.2	12.0	4.7	44.1
CCCCn1nc(C(=O)NCc2ccccc2CN2CCCC2)c2ccccc2c1=O	-2.7	4.9	11.6	-12.1	-2.2	2.3
Clc1ccc(C2Nc3cccc4cccc(c34)N2)cc1	-0.1	14.6*	0.3	3.1	3.4	20.9
CCOc1ccc(N(CC(=O)NCc2ccc(F)cc2)C(=O)CCC(=O)Nc2nccs2)cc1	0.9	12.7*	-7.2	-10.7	2.4	14.4
Cc1c(C(=O)NNC(=O)c2ccccc2O)oc2ccccc12	·	·	·	·	6.9	·
Cc1nnc(NC(=O)c2nc(S(=O)(=O)Cc3ccccc3)ncc2Cl)s1	4.2	10.0*	-22.1	-40.6	0.7	-7.8
Cc1cccc(N2CCN(S(=O)(=O)c3ccc4c(c3)NC(=O)CS4)CC2)c1C	11.0	11.8*	-56.0	-14.7	2.9	-0.4
COc1ccc(CNC(=O)CN2C(=O)C(C)N(c3ccc(C)cc3)C2=O)cc1 (stereo unspecified)	-1.4	11.8*	8.4	-8.4	-0.7	-1.8
CC(C)CN1CCN(Cc2nc(C(C)C)cs2)CC1CCO (stereo unspecified)	-0.2	10.7*	1.2	-30.1	-2.3	-62.8
Cn1c(N)c(C(=O)COC(=O)C2(c3ccc(F)cc3)CCCC2)c(=O)n(C)c1=O	1.4	8.4*	-8.0	17.8	-0.9	23.5
COc1cccc(-c2cnc3c(c2)C(=O)N([C@H](C)CO)C[C@@H](C)[C@H](CN(C)C(=O)Nc2ccccc2F)O3)c1	·	·	·	·	-0.7	·
Cc1ccc2[nH]cc(CCNC(=O)c3ccc4c(c3)OCO4)c2c1	-0.6	-1.2	3.0	4.3	-0.5	11.1
Cc1c(/C=N\NC(=O)c2csc3ccccc23)cnn1C	-0.6	10.7*	3.1	-49.7	0.4	0.7
NS(=O)(=O)c1ccc(N2C(=O)CCCC2=O)cc1	·	·	·	·	1.4	·
O=C1CCc2cc(S(=O)(=O)N3CCN(c4cccc(C(F)(F)F)c4)CC3)ccc2N1	24.7*	13.4*	-125.6	-28.2	0.4	-28.1
Cc1cccc(OCCCC(=O)Nc2nc3ccccc3[nH]2)c1	0.0	10.4*	-0.2	-28.6	0.2	1.9
COc1ccc(-c2sc3ccccc3c2-c2ccc(OCCN(C)C)cc2)cc1	12.3	13.8*	-66.1	-52.1	0.9	-0.1
O=C1CSC(=S)N1/N=C/c1ccc(O)c(O)c1O	6.4	4.2	-32.4	8.9	0.9	56.8*
COC(=O)c1cc2c(s1)CS(=O)C2 (stereo unspecified)	-0.9	12.1*	4.8	7.0	0.0	1.4
COc1cc2c(cc1NC(=S)Nc1cccc(C)c1)oc1ccccc12	-0.4	3.0	2.2	12.2	-2.6	-10.1
CCOC(=O)C1(CCOc2ccccc2)CCN(Cc2cc(OC)c(O)c(OC)c2)CC1	0.7	-1.6	-3.5	5.8	-3.8	0.4
CCCC1(C(=O)O)NC(c2ccccc2O)C2C(=O)N(c3cccc(Cl)c3)C(=O)C21 (stereo unspecified)	-3.1	13.9*	15.6	-41.5	1.0	-1.4
CS(=O)(=O)c1ccc(C(=O)OCc2nnc(-c3ccc(Cl)cc3)o2)cc1[N+](=O)[O-]	3.2	10.4*	-15.5	-28.8	-10.0	13.4
CC1CCN(CC(=O)N2c3ccccc3CC2C)CC1 (stereo unspecified)	0.1	-0.1	-0.5	-20.5	0.3	6.0
CC(=O)N/C(=C\c1ccccc1)C(=O)OCc1cccc(S(=O)(=O)N(C)C)c1	0.5	9.4*	-2.1	-33.7	-4.6	6.8
O=C(OCC(=O)N1CCc2ccccc21)c1c2c(nc3ccccc13)CCCC2	-2.4	3.5	12.4	-12.1	-7.4	-69.1
Cc1c(NC(=O)c2ccc3c(c2)C(=O)N(CC2CCCO2)C3=O)cccc1C(=O)O (stereo unspecified)	-0.5	10.4*	2.8	-10.1	1.1	-4.8
S=C1NCCc2ccccc2C1c1ccccc1 (stereo unspecified)	-2.2	-5.1	13.4	5.2	-1.6	-2.1
O=C(CN1CCN(c2ccccc2O)CC1)Nc1ccc([N+](=O)[O-])cc1Br	4.1	10.9*	-20.8	-30.7	0.3	35.1
COc1ccccc1NC(=S)N(Cc1ccccc1)Cc1cccs1	0.4	9.3*	-2.3	11.5	-3.4	2.2

Assay outcomes (PubChem BioAssay)
